{"source": "ChEMBL document CHEMBL1142492", "about": "(J Med Chem, 2008)", "key": {"[1]": {"target": "Cyclin-dependent kinase 15 (Homo sapiens) (UniProt Q96Q40)", "assay": "Inhibition of PFTAIRE2 at 3 uM"}, "[2]": {"target": "Non-receptor tyrosine-protein kinase TNK1 (Homo sapiens) (UniProt Q13470)", "sequence (Q13470 whole entry)": "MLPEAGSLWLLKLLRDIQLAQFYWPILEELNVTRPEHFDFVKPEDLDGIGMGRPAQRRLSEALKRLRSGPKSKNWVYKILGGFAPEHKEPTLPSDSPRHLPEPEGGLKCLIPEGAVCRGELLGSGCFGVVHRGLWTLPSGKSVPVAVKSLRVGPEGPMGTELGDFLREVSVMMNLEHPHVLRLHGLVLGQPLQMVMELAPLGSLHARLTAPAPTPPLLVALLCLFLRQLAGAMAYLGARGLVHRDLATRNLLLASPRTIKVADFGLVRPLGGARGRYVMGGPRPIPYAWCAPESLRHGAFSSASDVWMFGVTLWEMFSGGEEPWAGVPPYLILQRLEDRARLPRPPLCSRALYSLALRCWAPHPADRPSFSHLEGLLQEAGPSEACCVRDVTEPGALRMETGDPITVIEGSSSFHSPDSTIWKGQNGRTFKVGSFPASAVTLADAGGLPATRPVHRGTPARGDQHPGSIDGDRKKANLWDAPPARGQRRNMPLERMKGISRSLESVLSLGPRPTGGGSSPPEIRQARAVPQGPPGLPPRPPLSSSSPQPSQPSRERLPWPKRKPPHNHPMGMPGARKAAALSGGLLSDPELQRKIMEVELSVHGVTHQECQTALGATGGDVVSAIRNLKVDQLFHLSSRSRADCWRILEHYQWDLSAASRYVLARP", "assay": "Inhibition of TNK1 at 3 uM"}, "[3]": {"target": "Death-associated protein kinase 3 (Homo sapiens) (UniProt O43293)", "sequence (O43293 whole entry, looked up)": "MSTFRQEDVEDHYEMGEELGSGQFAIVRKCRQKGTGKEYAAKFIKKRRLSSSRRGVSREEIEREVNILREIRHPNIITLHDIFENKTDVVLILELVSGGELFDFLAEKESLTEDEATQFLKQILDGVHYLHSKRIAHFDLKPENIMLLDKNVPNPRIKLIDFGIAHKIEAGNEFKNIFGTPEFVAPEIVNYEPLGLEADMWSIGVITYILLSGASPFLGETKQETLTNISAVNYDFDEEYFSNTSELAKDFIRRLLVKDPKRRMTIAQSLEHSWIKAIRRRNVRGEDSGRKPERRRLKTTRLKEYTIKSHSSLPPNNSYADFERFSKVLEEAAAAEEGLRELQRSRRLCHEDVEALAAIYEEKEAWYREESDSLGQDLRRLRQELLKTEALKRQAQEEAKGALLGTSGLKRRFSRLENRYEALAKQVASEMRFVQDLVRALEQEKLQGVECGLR", "assay": "Inhibition of DAPK3 at 3 uM"}, "[4]": {"target": "Serine/threonine-protein kinase 36 (Homo sapiens) (UniProt Q9NRP7)", "sequence (Q9NRP7 whole entry)": "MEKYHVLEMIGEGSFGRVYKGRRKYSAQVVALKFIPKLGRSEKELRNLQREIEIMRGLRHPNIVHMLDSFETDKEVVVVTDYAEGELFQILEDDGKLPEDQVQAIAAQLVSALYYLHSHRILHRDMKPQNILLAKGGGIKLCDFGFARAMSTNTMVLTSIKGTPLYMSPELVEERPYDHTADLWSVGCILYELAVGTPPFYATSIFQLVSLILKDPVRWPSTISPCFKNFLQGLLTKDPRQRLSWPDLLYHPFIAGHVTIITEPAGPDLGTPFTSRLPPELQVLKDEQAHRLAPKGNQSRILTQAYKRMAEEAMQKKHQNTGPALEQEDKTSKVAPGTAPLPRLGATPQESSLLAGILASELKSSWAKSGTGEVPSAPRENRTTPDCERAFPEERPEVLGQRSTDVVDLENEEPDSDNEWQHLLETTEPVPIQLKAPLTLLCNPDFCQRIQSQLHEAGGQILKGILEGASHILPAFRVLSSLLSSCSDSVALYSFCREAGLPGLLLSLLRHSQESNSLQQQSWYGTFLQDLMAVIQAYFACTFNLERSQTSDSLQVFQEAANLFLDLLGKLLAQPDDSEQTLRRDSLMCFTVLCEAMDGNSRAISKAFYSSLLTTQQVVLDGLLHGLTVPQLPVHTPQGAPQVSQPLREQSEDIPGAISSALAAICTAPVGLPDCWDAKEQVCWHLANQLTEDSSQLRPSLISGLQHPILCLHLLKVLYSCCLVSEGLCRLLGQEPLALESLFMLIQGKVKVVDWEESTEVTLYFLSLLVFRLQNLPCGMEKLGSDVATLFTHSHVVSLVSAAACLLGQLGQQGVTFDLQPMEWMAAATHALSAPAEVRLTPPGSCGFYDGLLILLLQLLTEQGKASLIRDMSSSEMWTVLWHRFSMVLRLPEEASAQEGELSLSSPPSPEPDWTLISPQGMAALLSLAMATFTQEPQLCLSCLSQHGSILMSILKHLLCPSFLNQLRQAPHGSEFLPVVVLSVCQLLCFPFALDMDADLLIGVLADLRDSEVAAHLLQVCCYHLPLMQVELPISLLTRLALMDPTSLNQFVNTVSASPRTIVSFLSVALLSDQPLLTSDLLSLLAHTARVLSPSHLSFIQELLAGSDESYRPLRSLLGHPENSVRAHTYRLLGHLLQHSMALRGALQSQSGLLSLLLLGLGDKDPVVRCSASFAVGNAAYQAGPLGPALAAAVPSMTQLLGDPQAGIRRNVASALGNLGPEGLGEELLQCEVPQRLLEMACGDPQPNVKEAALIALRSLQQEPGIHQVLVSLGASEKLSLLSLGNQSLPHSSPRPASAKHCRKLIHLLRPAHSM", "assay": "Inhibition of STK36 at 3 uM"}, "[5]": {"target": "RAC-gamma serine/threonine-protein kinase (Homo sapiens) (UniProt Q9Y243)", "assay": "Inhibition of AKT3 at 3 uM"}, "[6]": {"target": "Phosphatidylinositol 4-phosphate 5-kinase type-1 alpha (Homo sapiens) (UniProt Q99755)", "assay": "Inhibition of PIP5K1A at 3 uM"}, "[7]": {"target": "Glutamate NMDA receptor (Rattus norvegicus) (UniProt P35439+Q00959+Q00960+Q00961+Q62645+Q8VHN2+Q9R1M7)", "assay": "Displacement of glycine from rat NMDA receptor at 3 uM", "format": "protein-complex assay", "method_in_brief": "(§1)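 Counter-screen binding/enzyme panel at single 3 μM, n=2; results as percent inhibition. Species per target as listed (rat NMDA, GABAA sites; human receptors, transporters; rabbit ACE).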"}, "[8]": {"target": "Protein kinase C delta type (Homo sapiens) (UniProt Q05655)", "assay": "Inhibition of PRKCD at 3 uM"}, "[9]": {"target": "Delta-type opioid receptor (Homo sapiens) (UniProt P41143)", "assay": "Inhibition of human delta opioid receptor at 3 uM", "method_in_brief": "as §1"}, "[10]": {"target": "Protein-tyrosine kinase 6 (Homo sapiens) (UniProt Q13882)", "assay": "Inhibition of PTK6 at 3 uM"}, "[11]": {"target": "Interleukin-1 receptor-associated kinase 3 (Homo sapiens) (UniProt Q9Y616)", "assay": "Inhibition of IRAK3 at 3 uM"}, "[12]": {"target": "Ephrin type-A receptor 5 (Homo sapiens) (UniProt P54756)", "assay": "Inhibition of EPHA5 at 3 uM", "method_in_brief": "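Single-concentration kinase panel scoring: each value is the percentage of enzyme activity remaining relative to a DMSO-only control. An activity statistically indistinct from DMSO control was scored \"no hit\".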"}, "[13]": {"target": "cGMP-dependent protein kinase 2 (Homo sapiens) (UniProt Q13237)", "assay": "Inhibition of PRKG2 at 3 uM"}, "[14]": {"target": "STE20-like serine/threonine-protein kinase (Homo sapiens) (UniProt Q9H2G2)", "assay": "Inhibition of SLK at 3 uM"}, "[15]": {"target": "Insulin receptor-related protein (Homo sapiens) (UniProt P14616)", "assay": "Inhibition of INSRR at 3 uM"}, "[16]": {"target": "Serine/threonine-protein kinase Nek2 (Homo sapiens) (UniProt P51955)", "assay": "Inhibition of NEK2 at 3 uM"}, "[17]": {"target": "LIM domain kinase 1 (Homo sapiens) (UniProt P53667)", "assay": "Inhibition of LIMK1 at 3 uM"}, "[18]": {"assay": "Volume of distribution in Sprague-Dawley rat at 1 mg/kg, iv", "details": "in vivo"}, "[19]": {"target": "Activin receptor type-1B (Homo sapiens) (UniProt P36896)", "assay": "Inhibition of ACVR1B at 3 uM"}, "[20]": {"target": "Adenosine receptor A3 (Homo sapiens) (UniProt P0DMS8)", "sequence (P0DMS8 whole entry)": "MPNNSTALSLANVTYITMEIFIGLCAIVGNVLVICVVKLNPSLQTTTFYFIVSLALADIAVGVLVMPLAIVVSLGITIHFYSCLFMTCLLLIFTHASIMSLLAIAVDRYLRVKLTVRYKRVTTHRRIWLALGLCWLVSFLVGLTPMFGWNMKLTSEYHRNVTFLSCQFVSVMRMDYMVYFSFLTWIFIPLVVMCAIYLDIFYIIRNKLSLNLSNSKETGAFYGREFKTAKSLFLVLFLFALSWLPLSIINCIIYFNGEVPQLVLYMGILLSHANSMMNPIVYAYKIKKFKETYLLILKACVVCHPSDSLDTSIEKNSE", "assay": "Inhibition of human adenosine A3 receptor at 3 uM", "method_in_brief": "as §1"}, "[21]": {"target": "SRSF protein kinase 3 (Homo sapiens) (UniProt Q9UPE1)", "sequence (Q9UPE1 whole entry)": "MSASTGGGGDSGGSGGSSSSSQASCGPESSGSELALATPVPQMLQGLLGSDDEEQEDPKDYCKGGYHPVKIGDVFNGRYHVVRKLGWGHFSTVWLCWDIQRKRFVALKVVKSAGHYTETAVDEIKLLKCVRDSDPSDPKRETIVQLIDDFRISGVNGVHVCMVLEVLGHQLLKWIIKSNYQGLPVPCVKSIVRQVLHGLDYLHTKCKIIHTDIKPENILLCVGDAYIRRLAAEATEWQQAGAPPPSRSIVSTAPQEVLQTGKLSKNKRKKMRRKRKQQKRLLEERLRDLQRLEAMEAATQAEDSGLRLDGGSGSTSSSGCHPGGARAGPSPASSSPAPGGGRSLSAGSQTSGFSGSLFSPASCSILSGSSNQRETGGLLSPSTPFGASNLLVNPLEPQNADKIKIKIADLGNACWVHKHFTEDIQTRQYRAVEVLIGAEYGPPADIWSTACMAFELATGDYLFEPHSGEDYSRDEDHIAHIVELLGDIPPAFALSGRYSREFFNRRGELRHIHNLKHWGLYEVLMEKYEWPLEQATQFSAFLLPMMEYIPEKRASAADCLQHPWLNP", "assay": "Inhibition of SRPK3 at 3 uM"}, "[22]": {"target": "Cyclin-dependent kinase 17 (Homo sapiens) (UniProt Q00537)", "assay": "Inhibition of PCTK2 at 3 uM"}, "[23]": {"target": "Mitogen-activated protein kinase 10 (Homo sapiens) (UniProt P53779)", "sequence (P53779 whole entry)": "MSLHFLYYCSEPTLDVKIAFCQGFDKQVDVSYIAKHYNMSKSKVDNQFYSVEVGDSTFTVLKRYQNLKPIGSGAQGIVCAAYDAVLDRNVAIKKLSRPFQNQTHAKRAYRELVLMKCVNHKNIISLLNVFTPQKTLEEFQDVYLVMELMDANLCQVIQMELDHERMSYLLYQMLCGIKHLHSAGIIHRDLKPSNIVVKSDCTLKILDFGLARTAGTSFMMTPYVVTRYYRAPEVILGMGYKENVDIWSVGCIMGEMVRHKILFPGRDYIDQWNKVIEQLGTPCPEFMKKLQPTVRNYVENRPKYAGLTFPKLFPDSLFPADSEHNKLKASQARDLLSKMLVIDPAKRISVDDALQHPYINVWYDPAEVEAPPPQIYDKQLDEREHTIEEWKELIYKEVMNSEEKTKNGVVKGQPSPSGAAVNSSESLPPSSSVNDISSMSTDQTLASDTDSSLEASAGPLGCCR", "assay": "Inhibition of JNK3 at 3 uM"}, "[24]": {"target": "Dual specificity protein kinase CLK3 (Homo sapiens) (UniProt P49761)", "assay": "Inhibition of CLK3 at 3 uM"}, "[25]": {"target": "Tyrosine-protein kinase ABL1 (Homo sapiens) (UniProt P00519)", "sequence (P00519 whole entry)": "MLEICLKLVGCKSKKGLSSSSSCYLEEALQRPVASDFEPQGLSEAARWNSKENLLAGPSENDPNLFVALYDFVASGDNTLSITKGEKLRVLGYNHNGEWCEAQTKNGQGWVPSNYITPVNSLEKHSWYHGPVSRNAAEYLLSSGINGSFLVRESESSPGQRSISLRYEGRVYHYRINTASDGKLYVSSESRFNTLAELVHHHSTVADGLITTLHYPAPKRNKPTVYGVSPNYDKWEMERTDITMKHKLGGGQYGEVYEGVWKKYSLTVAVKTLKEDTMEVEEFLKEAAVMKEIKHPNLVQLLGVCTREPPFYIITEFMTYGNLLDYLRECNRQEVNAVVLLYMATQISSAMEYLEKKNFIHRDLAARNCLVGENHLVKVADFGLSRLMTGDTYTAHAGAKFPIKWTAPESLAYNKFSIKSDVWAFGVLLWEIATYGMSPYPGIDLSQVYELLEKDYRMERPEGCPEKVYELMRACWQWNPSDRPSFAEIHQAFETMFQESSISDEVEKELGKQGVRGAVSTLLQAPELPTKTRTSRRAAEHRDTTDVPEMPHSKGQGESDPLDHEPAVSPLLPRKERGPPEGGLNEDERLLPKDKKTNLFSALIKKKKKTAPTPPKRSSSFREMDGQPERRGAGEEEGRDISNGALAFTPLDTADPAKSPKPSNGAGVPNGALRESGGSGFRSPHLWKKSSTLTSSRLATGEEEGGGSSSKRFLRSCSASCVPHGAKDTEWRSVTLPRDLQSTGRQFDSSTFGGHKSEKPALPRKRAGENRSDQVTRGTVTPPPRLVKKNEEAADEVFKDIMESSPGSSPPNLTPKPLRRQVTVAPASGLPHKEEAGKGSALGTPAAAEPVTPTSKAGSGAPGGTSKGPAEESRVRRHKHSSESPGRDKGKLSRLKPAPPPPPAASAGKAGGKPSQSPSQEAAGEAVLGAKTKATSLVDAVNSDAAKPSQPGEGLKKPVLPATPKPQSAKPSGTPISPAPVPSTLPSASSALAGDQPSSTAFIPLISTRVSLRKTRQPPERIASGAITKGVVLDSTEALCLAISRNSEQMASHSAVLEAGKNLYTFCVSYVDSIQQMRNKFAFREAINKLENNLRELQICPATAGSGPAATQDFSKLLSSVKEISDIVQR", "assay": "Inhibition of ABL1 at 3 uM"}}}
{"smiles": "CN(C)CCOc1cc(-c2cn[nH]c2)ccc1NC(=O)C1COc2ccccc2O1", "note": "(stereo not given) [SR-3677]", "values": [{"measurement": "inhibition", "setting": "[1]", "result": "< 10", "unit": "%"}, {"measurement": "inhibition", "setting": "[2]", "result": "< 10", "unit": "%"}, {"measurement": "inhibition", "setting": "[3]", "result": "< 10", "unit": "%"}, {"measurement": "inhibition", "setting": "[4]", "result": "< 10", "unit": "%"}, {"measurement": "inhibition", "setting": "[5]", "result": 77, "unit": "%"}, {"measurement": "inhibition", "setting": "[6]", "result": "< 10", "unit": "%"}, {"measurement": "inhibition", "setting": "[7]", "result": -10, "unit": "%"}, {"measurement": "inhibition", "setting": "[8]", "result": "< 10", "unit": "%"}, {"measurement": "inhibition", "setting": "[9]", "result": -9, "unit": "%"}, {"measurement": "inhibition", "setting": "[10]", "result": "< 10", "unit": "%"}, {"measurement": "inhibition", "setting": "[11]", "result": "< 10", "unit": "%"}, {"measurement": "inhibition", "setting": "[12]", "result": "< 10", "unit": "%"}, {"measurement": "inhibition", "setting": "[13]", "result": "< 10", "unit": "%"}, {"measurement": "inhibition", "setting": "[14]", "result": "< 10", "unit": "%"}, {"measurement": "inhibition", "setting": "[15]", "result": "< 10", "unit": "%"}, {"measurement": "inhibition", "setting": "[16]", "result": "< 10", "unit": "%"}, {"measurement": "inhibition", "setting": "[17]", "result": "< 10", "unit": "%"}, {"measurement": "Vd", "setting": "[18]", "result": 3, "unit": "L/kg"}, {"measurement": "inhibition", "setting": "[19]", "result": "< 10", "unit": "%"}, {"measurement": "inhibition", "setting": "[20]", "result": -4, "unit": "%"}, {"measurement": "inhibition", "setting": "[21]", "result": "< 10", "unit": "%"}, {"measurement": "inhibition", "setting": "[22]", "result": "< 10", "unit": "%"}, {"measurement": "inhibition", "setting": "[23]", "result": "< 10", "unit": "%"}, {"measurement": "inhibition", "setting": "[24]", "result": "< 10", "unit": "%"}, {"measurement": "inhibition", "setting": "[25]", "result": "< 10", "unit": "%"}]}
